# Test results reported in ChEMBL document CHEMBL4270630.
# What was measured:
# [1] = test system: Influenza B virus; assay: Antiviral activity against Influenza B virus B/HK/05/72 infected in MDCK cells assessed as reduction in virus-induced cytopathic effect after 3 days by microscopic method; format: functional, organism-based; settings: B/Hong Kong/05/1972, MDCK, 72 h
# Summary of the method: (§1)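 Semi-confluent MDCK cells were infected at an MOI of 0.0004 PFU/cell in Ultra-MDCK infection medium with 2 μg/mL TPCK-trypsin, together with compounds. After 3 days at 35 °C, CPE was scored by microscopy and confirmed by MTS formazan viability. EC50 is the concentration giving 50% inhibition of virus-induced CPE. Values are means of two to five independent tests.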
# [2] = test system: Influenza A virus; assay: Antiviral activity against Influenza A virus A/PR/8/34(H1N1) infected in MDCK cells assessed as reduction in virus-induced cytopathic effect after 3 days by microscopic method; format: functional, organism-based, A/Puerto Rico/8/1934(H1N1); settings: Influenza A virus, A/Puerto Rico/8/1934(H1N1), MDCK, 72 h; summary of the method: as §1
# [3] = test system: Influenza A virus; assay: Antiviral activity against Influenza A virus A/PR/8/34(H1N1) infected in MDCK cells after 3 days by MTS assay; format: functional, organism-based, A/Puerto Rico/8/1934(H1N1); settings: Influenza A virus, A/Puerto Rico/8/1934(H1N1), MDCK, 72 h; summary of the method: as §1
# [4] = test system: Influenza A virus; assay: Antiviral activity against Influenza A virus A/Virginia/ATCC3/2009(H1N1pdm) infected in MDCK cells assessed as reduction in virus-induced cytopathic effect after 3 days by microscopic method; format: functional, organism-based, Influenza A virus (A/Virginia/03/2009(H1N1)); settings: 72 h; summary of the method: as §1
# [5] = test system: H3N2 subtype; assay: Antiviral activity against Influenza A virus A/HK/7/87(H3N2) infected in MDCK cells assessed as reduction in virus-induced cytopathic effect after 3 days by microscopic method; format: functional, organism-based; settings: A/Hong Kong/7/1987(H3N2), 72 h; summary of the method: as §1
# [6] = test system: Influenza A virus; assay: Antiviral activity against Influenza A virus A/Virginia/ATCC3/2009(H1N1pdm) infected in MDCK cells after 3 days by MTS assay; format: functional, organism-based, Influenza A virus (A/Virginia/03/2009(H1N1)); settings: 72 h; summary of the method: as §1
# [7] = test system: H3N2 subtype; assay: Antiviral activity against Influenza A virus A/HK/7/87(H3N2) infected in MDCK cells after 3 days by MTS assay; format: functional, organism-based; settings: A/Hong Kong/7/1987(H3N2), 72 h; summary of the method: as §1
# [8] = Cytotoxicity against MDCK cells assessed as reduction in cell viability after 3 days by MTS assay; format: cell-based, Canis lupus familiaris; settings: dog, MDCK cells
# [9] = test system: Influenza B virus; assay: Antiviral activity against Influenza B virus B/HK/05/72 infected in MDCK cells after 3 days by MTS assay; format: functional, organism-based; settings: B/Hong Kong/05/1972, MDCK, 72 h; summary of the method: as §1
# [10] = Cytotoxicity against MDCK cells assessed as alteration in cell morphology after 3 days by microscopic method; format: cell-based, Canis lupus familiaris; settings: dog
# Summary of the method: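 Mock-infected MDCK cells were treated with compounds in parallel with the antiviral assay, 3 days at 35 °C. MCC is the concentration causing minimal change in cell morphology by microscopy. CC50 is the 50% cytotoxic concentration by MTS formazan viability assay.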
# [11] = test system: Influenza A virus; assay: Antiviral activity against Influenza A virus A/PR/8/34(H1N1) GFP-fused pseudotyped lentiviral particle expressing H1-HA/N1-NA infected in MDCK cells assessed as inhibition of pseudoparticle entry after 3 days by flow cytometry; format: functional, organism-based; settings: A/Puerto Rico/8/1934(H1N1)
# Summary of the method: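 MDCK cells were seeded at 7500/well and one day later were exposed to compounds plus GFP lentiviral pseudoparticles bearing A/PR/8/34 H1-HA and N1-NA, with HA0 activated by trypsin. After 3 days the cells were trypsinized, fixed in paraformaldehyde and analysed for GFP by flow cytometry. Entry inhibition was taken as the reduction in GFP signal. Data are the mean ± SEM of four independent experiments.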
Compound,EC50 [1] [µM],EC50 [2] [µM],EC50 [3] [µM],EC50 [4] [µM],EC50 [5] [µM],EC50 [6] [µM],EC50 [7] [µM],CC50 at 72 h [8] [µM],EC50 [9] [µM],MCC at 72 h [10] [µM],inhibition [11]
CC(=O)N[C@H]1[C@H](O[C@@H]2c3ccc(c(Cl)c3)Oc3cc4cc(c3O)Oc3ccc(cc3Cl)C[C@H]3NC(=O)[C@H](n5cc(CCOc6c7cc(C(C)(C)C)cc6Cc6cc(C(C)(C)C)cc(c6O)Cc6cc(C(C)(C)C)cc(c6O)Cc6cc(C(C)(C)C)cc(c6O)C7)nn5)c5ccc(O)c(c5)Oc5cc(O)cc(c5)[C@H](NC3=O)C(=O)N[C@H]4C(O)N[C@H]3C(=O)N[C@H]2C(=O)N[C@@H](C(=O)O)c2cc(O)cc(O)c2-c2cc3ccc2O)O[C@H](CO)[C@@H](O)[C@@H]1O (some centres undefined),> 100,> 100,43,8.9,> 100,6.7,5.2,≥ 58,5.7,≥ 20,
CCN(CC)CCCC(C)Nc1ccnc2cc(Cl)ccc12 (centres undefined),,,,,,,,,,,Dose-dependent effect
CCCCCCCCCCCCOCc1cn([C@H]2C(=O)N[C@@H]3Cc4ccc(c(Cl)c4)Oc4cc5cc(c4O)Oc4ccc(cc4Cl)[C@@H](O[C@@H]4O[C@H](CO)[C@@H](O)[C@H](O)[C@H]4NC(C)=O)[C@H]4NC(=O)[C@H](NC(O)[C@@H]5NC(=O)[C@@H](NC3=O)c3cc(O)cc(c3)Oc3cc2ccc3O)c2ccc(O)c(c2)-c2c(O)cc(O)cc2[C@H](C(=O)O)NC4=O)nn1 (some centres undefined),> 100,> 100,> 100,> 100,> 100,> 100,> 100,2.3,> 100,9.3,
CC(C)c1ccccc1NCCN1CCCCC1,,,,,,,,,,,Dose-dependent effect
CCc1ccccc1OCCN1CCCCCC1,,,,,,,,,,,Dose-dependent effect
CCCCCCCCCCCCCCCCOCc1cn([C@H]2C(=O)N[C@@H]3Cc4ccc(c(Cl)c4)Oc4cc5cc(c4O)Oc4ccc(cc4Cl)[C@@H](O[C@@H]4O[C@H](CO)[C@@H](O)[C@H](O)[C@H]4NC(C)=O)[C@H]4NC(=O)[C@H](NC(O)[C@@H]5NC(=O)[C@@H](NC3=O)c3cc(O)cc(c3)Oc3cc2ccc3O)c2ccc(O)c(c2)-c2c(O)cc(O)cc2[C@H](C(=O)O)NC4=O)nn1 (some centres undefined),1.8,1.6,1.8,1.8,≤ 8.9,1.8,≤ 1.6,7.6,1.3,≥ 4,
CCCCCCCCCCOCc1cn([C@H]2C(=O)N[C@@H]3Cc4ccc(c(Cl)c4)Oc4cc5cc(c4O)Oc4ccc(cc4Cl)[C@@H](O[C@@H]4O[C@H](CO)[C@@H](O)[C@H](O)[C@H]4NC(C)=O)[C@H]4NC(=O)[C@H](NC(O)[C@@H]5NC(=O)[C@@H](NC3=O)c3cc(O)cc(c3)Oc3cc2ccc3O)c2ccc(O)c(c2)-c2c(O)cc(O)cc2[C@H](C(=O)O)NC4=O)nn1 (some centres undefined),> 100,> 100,> 100,> 100,> 100,> 100,> 100,3.7,> 100,4,
CCCCCCOCc1cn([C@H]2C(=O)N[C@@H]3Cc4ccc(c(Cl)c4)Oc4cc5cc(c4O)Oc4ccc(cc4Cl)[C@@H](O[C@@H]4O[C@H](CO)[C@@H](O)[C@H](O)[C@H]4NC(C)=O)[C@H]4NC(=O)[C@H](NC(O)[C@@H]5NC(=O)[C@@H](NC3=O)c3cc(O)cc(c3)Oc3cc2ccc3O)c2ccc(O)c(c2)-c2c(O)cc(O)cc2[C@H](C(=O)O)NC4=O)nn1 (some centres undefined),17,> 100,> 100,> 100,15,> 100,13,53,11,≥ 20,
CC(=O)N[C@H]1[C@H](O[C@@H]2c3ccc(c(Cl)c3)Oc3cc4cc(c3O)Oc3ccc(cc3Cl)C[C@H]3NC(=O)[C@H](n5cc(CO[C@@H]6[C@H](OCc7ccccc7)[C@@H](OCc7ccccc7)[C@H](O[C@H]7[C@H](OCc8ccccc8)[C@@H](OCc8ccccc8)[C@H](Sc8ccccc8)O[C@@H]7COCc7ccccc7)O[C@@H]6COCc6ccccc6)nn5)c5ccc(O)c(c5)Oc5cc(O)cc(c5)[C@H](NC3=O)C(=O)N[C@H]4C(O)N[C@H]3C(=O)N[C@H]2C(=O)N[C@@H](C(=O)O)c2cc(O)cc(O)c2-c2cc3ccc2O)O[C@H](CO)[C@@H](O)[C@@H]1O (some centres undefined),6.6,> 100,> 100,8.9,8.9,7.3,20,> 100,4,≥ 20,
CCCCCCCCOCc1cn([C@H]2C(=O)N[C@@H]3Cc4ccc(c(Cl)c4)Oc4cc5cc(c4O)Oc4ccc(cc4Cl)[C@@H](O[C@@H]4O[C@H](CO)[C@@H](O)[C@H](O)[C@H]4NC(C)=O)[C@H]4NC(=O)[C@H](NC(O)[C@@H]5NC(=O)[C@@H](NC3=O)c3cc(O)cc(c3)Oc3cc2ccc3O)c2ccc(O)c(c2)-c2c(O)cc(O)cc2[C@H](C(=O)O)NC4=O)nn1 (some centres undefined),1.8,> 100,2.2,1.8,2.1,1.9,1.5,13,1.9,≥ 4,
COC(=O)[C@@H]1NC(=O)[C@@H]2NC(=O)[C@H](NC(=O)[C@@H]3NC(=O)[C@H]4NC(=O)[C@H](NC(=O)[C@H](Nc5c(NCc6ccc(-c7ccccc7)cc6)c(=O)c5=O)c5ccc(O)c(c5)Oc5cc4cc(O)c5C)[C@H](O)c4ccc(cc4)Oc4cc3cc(c4O)Oc3ccc(cc3)[C@H]2O)c2ccc(O)c(c2)-c2c(O)cc(O)cc21,,,,,,,,,,,Dose-dependent effect
CC(=O)N[C@H]1[C@H](O[C@@H]2c3ccc(c(Cl)c3)Oc3cc4cc(c3O)Oc3ccc(cc3Cl)C[C@H]3NC(=O)[C@H](n5cc(COC[C@H]6O[C@@H]7OC(C)(C)O[C@@H]7[C@H]7OC(C)(C)O[C@H]76)nn5)c5ccc(O)c(c5)Oc5cc(O)cc(c5)[C@H](NC3=O)C(=O)N[C@H]4C(O)N[C@H]3C(=O)N[C@H]2C(=O)N[C@@H](C(=O)O)c2cc(O)cc(O)c2-c2cc3ccc2O)O[C@H](CO)[C@@H](O)[C@@H]1O (some centres undefined),39,52,47,45,39,43,24,> 100,29,≥ 100,
